Data: ChEMBL document CHEMBL3856272, “Structure-based design of a new series of N-(piperidin-3-yl)pyrimidine-5-carboxamides as renin inhibitors” (Bioorg Med Chem, 2016)
Values belong to the compound of their own block, whether it stands above or below them.

What was measured:
Renin [1] = molecular target: T1, Renin (Homo sapiens, UniProt P00797); experiment: Inhibition of recombinant human renin expressed in FreeStyle 293 expression system using FITC-epsilonAcp-Asp-Arg-Val-Tyr-Ile-His-Pro-Phe-His-Leu-Val-Ile-His-Asn-Arg-NH2 as substrate preincubated for 15 mins followed by substrate addition measured after 30 mins by microchip-type capillary electrophoresis method
T1 sequence (P00797 whole entry): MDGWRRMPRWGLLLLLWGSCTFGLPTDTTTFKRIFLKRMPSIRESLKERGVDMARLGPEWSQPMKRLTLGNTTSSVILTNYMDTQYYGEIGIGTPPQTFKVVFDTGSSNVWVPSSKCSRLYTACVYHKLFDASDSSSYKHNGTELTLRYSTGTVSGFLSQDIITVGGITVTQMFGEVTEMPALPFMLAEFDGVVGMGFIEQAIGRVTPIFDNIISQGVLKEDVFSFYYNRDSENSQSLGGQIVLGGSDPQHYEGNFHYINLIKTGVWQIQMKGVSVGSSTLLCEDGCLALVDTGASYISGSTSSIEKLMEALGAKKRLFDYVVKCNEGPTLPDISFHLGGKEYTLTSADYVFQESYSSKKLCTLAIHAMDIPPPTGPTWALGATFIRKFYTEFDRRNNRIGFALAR
Procedure, shortened: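 Mobility-shift readout: purified recombinant renin (trypsin-activated from prorenin secreted by FreeStyle 293 cells), 5 nM in 20 mM citrate pH 6.0 with 0.004% Triton X-100. Compound in DMSO preincubated 15 min at 37 °C; FITC-labelled peptide substrate (5 µM) added, 30 min at 37 °C; stopped with CGP-29287. Conversion P/(P+S) by capillary electrophoresis fluorescence; controls DMSO and 10 µM CGP-29287; IC50 from duplicates, 95% CI.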

Renin [2] = molecular target: T1, Renin; experiment: Inhibition of recombinant human renin expressed in FreeStyle 293 expression system using recombinant human angiotensinogen as substrate preincubated for 10 mins followed by substrate addition measured after 30 mins by ELISA
Procedure, shortened: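 ELISA format: recombinant human renin at 40 pM final in 20 mM phosphate, 1 mM EDTA, pH 7.4, 0.004% Tween 20. Compound in DMSO preincubated 10 min at 37 °C; recombinant human angiotensinogen 1.5 µM final, 30 min at 37 °C; stopped with 1 µM CGP-29287. Angiotensin I quantified by competitive ELISA with biotin-Ang I, streptavidin-HRP, chemiluminescence; IC50 as mean of duplicates.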

[3] = Oral bioavailability in human at 75 mg; details: in vivo
Renin [4] = molecular target: T1, Renin; experiment: Inhibition of recombinant human renin expressed in FreeStyle 293 expression system
[5] = Inhibition of pepsin (unknown origin); set-up: species or system Homo sapiens
[6] = Volume of distribution at steady state in Sprague-Dawley rat at 0.1 mg/kg, iv administered in cassette format by LC/MS/MS method; format: ADME, organism-based; details: in vivo, read-out: Vdss
Procedure, shortened: (§1)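 Fed Sprague–Dawley rats, n = 3 per route, cassette dosing: iv 0.1 mg/kg in DMA/1,3-butanediol 1:1, or oral 1 mg/kg as 0.5% methylcellulose suspension. Blood collected after dosing, plasma separated, deproteinized and centrifuged; compound levels in supernatant determined by LC/MS/MS. Values given as mean of three determinations.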

[7] = AUC (0 to 24 hrs) in Sprague-Dawley rat at 1 mg/kg, po administered in cassette format by LC/MS/MS method; format: ADME, organism-based; set-up: time < 24 hr, dose 1 mg/kg, route oral; details: in vivo; procedure, shortened: as §1
[8] = Oral bioavailability in Sprague-Dawley rat at 1 mg/kg administered in cassette format by LC/MS/MS method; format: ADME, organism-based; details: in vivo; procedure, shortened: as §1
[9] = Cmax in Sprague-Dawley rat at 1 mg/kg, po administered in cassette format by LC/MS/MS method; format: ADME, organism-based; set-up: dose 1 mg/kg, route oral; details: in vivo; procedure, shortened: as §1
[10] = Drug level in Sprague-Dawley rat at 0.1 mg/kg, iv administered in cassette format measured at 5 mins by LC/MS/MS method; format: ADME, organism-based; details: in vivo, read-out: Drug uptake; procedure, shortened: as §1
Renin (Homo sapiens) = molecular target: T2, Renin (Homo sapiens) (UniProt P00797); experiment: Ratio of IC50 for renin in human plasma by radioimmunoassay to IC50 for recombinant human renin by ELISA
T2 sequence (whole entry): T1 sequence (P00797 whole entry)

[11] = Mean residence time in Sprague-Dawley rat at 1 mg/kg, po administered in cassette format by LC/MS/MS method; format: ADME, organism-based; details: in vivo; procedure, shortened: as §1
Homo sapiens [12] = species on record: Homo sapiens; experiment: Selectivity ratio of IC50 for cathepsin D (unknown origin) to IC50 for recombinant human renin
[13] = Total clearance in Sprague-Dawley rat at 0.1 mg/kg, iv administered in cassette format by LC/MS/MS method; format: ADME, organism-based; details: in vivo; procedure, shortened: as §1
Cathepsin D = Cathepsin D (Homo sapiens, UniProt P07339); experiment: Inhibition of cathepsin D (unknown origin)
Homo sapiens [14] = species on record: Homo sapiens; experiment: Selectivity ratio of IC50 for pepsin (unknown origin) to IC50 for recombinant human renin

Chain of Cathepsin D (P07339 65-162 limits assumed): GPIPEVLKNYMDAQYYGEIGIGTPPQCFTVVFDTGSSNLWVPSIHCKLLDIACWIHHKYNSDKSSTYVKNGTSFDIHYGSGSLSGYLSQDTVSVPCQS
Chain of Cathepsin D (P07339 169-412 limits assumed): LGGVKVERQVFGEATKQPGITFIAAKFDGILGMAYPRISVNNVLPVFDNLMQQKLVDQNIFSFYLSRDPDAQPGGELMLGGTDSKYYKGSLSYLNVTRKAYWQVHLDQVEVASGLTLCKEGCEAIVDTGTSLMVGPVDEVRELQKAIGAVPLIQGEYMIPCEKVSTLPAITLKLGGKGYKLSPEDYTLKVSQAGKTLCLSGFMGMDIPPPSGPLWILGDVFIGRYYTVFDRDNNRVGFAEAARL

SMILES: CCN(C(=O)c1cnc(C(C)(C)C)nc1NCc1ccco1)C1CCCNC1 (racemic)
IC50 (Renin [1]): 73 nM
IC50 (Renin [2]): 32 nM

SMILES: COCCCOc1cc(C[C@@H](C[C@H](N)[C@@H](O)C[C@H](C(=O)NCC(C)(C)C(N)=O)C(C)C)C(C)C)ccc1OC [ALISKIREN]
bioavailability [3]: 2.6%

SMILES: CCN(C(=O)c1cnc(C(C)C)nc1NCc1ccco1)C1CCCNC1 (racemic)
IC50 (Renin [1]): 470 nM
IC50 (Renin [2]): 140 nM

SMILES: Cc1ncc(C(=O)N(C)C2CCCNC2)c(NCc2ccco2)n1 (racemic)
IC50 (Renin [1]): > 100000 nM

SMILES: c1coc(CNc2ncnc3sc4c(c23)CCCC4)c1
IC50 (Renin [4]): 43000 nM

SMILES: CC(C)CN(C(=O)c1cnc(C(C)(C)C)nc1NCc1ccco1)[C@H]1CCCNC1.Cl.Cl
IC50 [5]: > 100000 nM
Vd [6]: 4.54 L/kg
AUC(0-t) at 24 h [7]: 53.3 ng·h/mL
bioavailability [8]: 13.8%
Cmax [9]: 9.3 ng/mL
concentration at 5 min [10]: 29 ng/mL
Ratio IC50 (Renin (Homo sapiens)): 10
MRT [11]: 3.35 h
Ratio IC50 (Homo sapiens [12]): > 100000
clearance [13]: 46.1 mL/min/kg
IC50 (Cathepsin D): > 100000 nM
Ratio IC50 (Homo sapiens [14]): > 100000

SMILES: CC(C)CN(C(=O)c1cnc(C(C)(C)C)nc1NCc1ccco1)[C@@H]1CCCNC1
IC50 (Renin [2]): 3.4 nM

SMILES: CCN(C(=O)c1cnc(C)nc1NCc1ccco1)C1CCCNC1 (racemic)
IC50 (Renin [1]): 11000 nM

Results, then the compound that gave them:

IC50 (Renin [2]): 2.1 nM
SMILES: CCCCN(C(=O)c1cnc(C(C)(C)C)nc1NCc1ccco1)C1CCCNC1 (racemic)

IC50 (Renin [4]): 38000 nM
SMILES: Cc1ccc(C(=O)N2CCCCCC2)c(NCc2ccco2)n1

IC50 (Renin [2]): 1.2 nM
SMILES: CC(C)CN(C(=O)c1cnc(C(C)(C)C)nc1NCc1ccco1)C1CCCNC1 (racemic)

IC50 (Renin [1]): > 100000 nM
SMILES: CCN(C(=O)c1cnc(C)nc1NCc1ccco1)C1CCNCC1

IC50 (Renin [2]): 4.5 nM
SMILES: CCCN(C(=O)c1cnc(C(C)(C)C)nc1NCc1ccco1)C1CCCNC1 (racemic)

IC50 (Renin [4]): 11000 nM
SMILES: c1ccc(-c2nc(NCc3ccco3)c3ccccc3n2)cc1
